Active and inactive are the calls of the source. The rule behind the calls is not given here.
What was measured:
[1] = Lipophilicity, log D of the compound at pH 7.4 by HPLC analysis; format: physicochemical; settings: buffer
Method in brief: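 At pH 7.4, log D derived from HPLC retention time relative to standard compounds.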

[2] = Plasma concentration in Sprague-Dawley rat at 0.2 mg/kg, iv administered as cassette dose after 1 hr by LC-MS/MS analysis; format: ADME, organism-based
Method in brief: (§1)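 Fasted male Sprague-Dawley rats given compounds iv by cassette dosing at 0.2 mg/kg (as free base). Plasma and stomach sampled at 10 min, 1, 4 and 24 h. Plasma and 20% stomach homogenate in saline deproteinized with acetonitrile containing internal standard, then LC/MS/MS. AUC calculated for plasma and stomach. Values are averages of three rats.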

[3] = Drug uptake in Sprague-Dawley rat stomach at 0.2 mg/kg, iv administered as cassette dose after 1 hr by LC-MS/MS analysis; format: ADME, organism-based; settings: read-out: Drug uptake; method in brief: as §1
[4] = Plasma concentration in Sprague-Dawley rat at 0.2 mg/kg, iv administered as cassette dose after 10 mins by LC-MS/MS analysis; format: ADME, organism-based; method in brief: as §1
[5] = biological target: CYP3A4 (Homo sapiens, UniProt P08684); experiment: Inhibition of CYP3A4 (unknown origin) expressed in insect cells at 10 uM using testosterone as substrate after 15 mins by HPLC analysis relative to control; format: ADME; settings: recombinant CYP3A4 expressed in insect cells, probe testosterone
Chain of CYP3A4 (P08684 whole entry): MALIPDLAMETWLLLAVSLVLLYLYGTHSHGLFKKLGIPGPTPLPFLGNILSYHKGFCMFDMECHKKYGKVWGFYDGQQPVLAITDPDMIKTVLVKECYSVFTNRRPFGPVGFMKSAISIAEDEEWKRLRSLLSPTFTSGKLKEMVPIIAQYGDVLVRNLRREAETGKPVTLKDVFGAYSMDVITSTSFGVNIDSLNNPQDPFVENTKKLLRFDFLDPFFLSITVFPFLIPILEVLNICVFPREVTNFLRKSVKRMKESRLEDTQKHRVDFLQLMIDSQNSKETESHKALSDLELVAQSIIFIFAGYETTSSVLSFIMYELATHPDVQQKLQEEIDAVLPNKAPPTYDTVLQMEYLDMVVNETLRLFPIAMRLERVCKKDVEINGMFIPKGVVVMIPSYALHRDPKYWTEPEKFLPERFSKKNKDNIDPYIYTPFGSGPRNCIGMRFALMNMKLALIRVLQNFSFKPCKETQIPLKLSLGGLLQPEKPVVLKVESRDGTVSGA
Method in brief: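 Testosterone substrate at 100 μmol/L with 10 nmol/L insect-cell-expressed CYP3A4 and 10 μmol/L test compound, incubated 15 min at 37 °C. 6β-hydroxytestosterone quantified by HPLC with UV detection.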

[6] = biological target: hERG (KCNH2) (Homo sapiens, UniProt Q12809); experiment: Inhibition of human ERG expressed in HEK cells at 10 uM at -75 mV holding potential by Whole-cell voltage clamp assay relative to control; format: cell-based; settings: HEK cells expressing human ERG
Chain of hERG (KCNH2) (Q12809 whole entry): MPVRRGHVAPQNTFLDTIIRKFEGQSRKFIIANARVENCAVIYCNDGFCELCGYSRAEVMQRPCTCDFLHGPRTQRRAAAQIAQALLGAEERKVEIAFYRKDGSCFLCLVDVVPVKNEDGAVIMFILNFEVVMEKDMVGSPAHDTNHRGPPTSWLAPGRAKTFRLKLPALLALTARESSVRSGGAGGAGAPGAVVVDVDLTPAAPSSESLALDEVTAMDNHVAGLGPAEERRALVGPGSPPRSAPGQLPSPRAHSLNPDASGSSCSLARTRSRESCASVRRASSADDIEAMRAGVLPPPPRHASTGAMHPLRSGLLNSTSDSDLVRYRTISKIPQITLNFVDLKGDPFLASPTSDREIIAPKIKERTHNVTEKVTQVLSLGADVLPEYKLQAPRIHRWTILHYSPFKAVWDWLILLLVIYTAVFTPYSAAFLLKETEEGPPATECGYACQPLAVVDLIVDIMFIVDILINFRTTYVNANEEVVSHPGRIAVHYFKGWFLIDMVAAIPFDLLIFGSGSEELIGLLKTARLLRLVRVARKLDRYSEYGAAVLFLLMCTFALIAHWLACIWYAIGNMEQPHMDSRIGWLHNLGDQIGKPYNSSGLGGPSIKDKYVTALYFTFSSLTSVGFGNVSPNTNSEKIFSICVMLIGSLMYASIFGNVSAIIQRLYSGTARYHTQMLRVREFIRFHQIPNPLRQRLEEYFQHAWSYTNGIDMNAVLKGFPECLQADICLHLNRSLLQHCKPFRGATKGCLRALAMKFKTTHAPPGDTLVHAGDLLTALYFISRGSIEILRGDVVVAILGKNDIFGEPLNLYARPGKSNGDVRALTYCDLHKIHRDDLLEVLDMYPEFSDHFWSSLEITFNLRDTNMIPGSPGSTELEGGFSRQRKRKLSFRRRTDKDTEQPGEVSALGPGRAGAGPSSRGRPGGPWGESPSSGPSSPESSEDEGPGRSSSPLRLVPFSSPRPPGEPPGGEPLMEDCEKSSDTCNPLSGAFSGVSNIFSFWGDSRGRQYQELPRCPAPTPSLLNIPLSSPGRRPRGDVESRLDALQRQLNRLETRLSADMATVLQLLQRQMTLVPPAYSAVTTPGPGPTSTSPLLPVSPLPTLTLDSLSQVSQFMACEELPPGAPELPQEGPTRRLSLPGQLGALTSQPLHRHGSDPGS

[7] = system: Stomach; experiment: AUC in Sprague-Dawley rat stomach at 0.2 mg/kg, iv administered as cassette dose by LC-MS/MS analysis; format: ADME, organism-based; settings: in vivo; method in brief: as §1
[8] = system: Rattus norvegicus; experiment: Inhibition of histamine-induced acid secretion in Jcl:Sprague-Dawley rat gastric at 1 mg/kg, iv pretreated for 3 mins after pylorus ligation followed by histamine.2HCl treatment measured after 3 hrs by titration method relative to control; format: functional
Method in brief: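 Anesthetized rats dosed iv at 1 mg/kg. Total acid output over 3 h after histamine injection compared with vehicle-treated rats.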

[9] = AUC in Sprague-Dawley rat plasma at 0.2 mg/kg, iv administered as cassette dose by LC-MS/MS analysis; format: ADME, organism-based; method in brief: as §1
[10] = system: Rattus norvegicus; experiment: Inhibition of histamine-induced acid secretion in Jcl:Sprague-Dawley rat assessed as increase in pH of gastric perfusate at 1 mg/kg, iv pretreated for 3 mins after pylorus ligation followed by histamine.2HCl treatment measured after 180 to 300 mins by glass electrode method; format: functional, organism-based
[11] = Drug uptake in Sprague-Dawley rat stomach at 0.2 mg/kg, iv administered as cassette dose after 24 hrs by LC-MS/MS analysis; format: ADME, organism-based; settings: read-out: Drug uptake; method in brief: as §1
[12] = Drug uptake in Sprague-Dawley rat stomach at 0.2 mg/kg, iv administered as cassette dose after 10 mins by LC-MS/MS analysis; format: ADME, organism-based; settings: read-out: Drug uptake; method in brief: as §1
[13] = Cytotoxicity against human HepG2 cells assessed as cellular ATP level at 100 uM after 1 day by ATPLite assay relative to control; format: cell-based; settings: read-out: Activity
[14] = Drug uptake in Sprague-Dawley rat stomach at 0.2 mg/kg, iv administered as cassette dose after 4 hrs by LC-MS/MS analysis; format: ADME, organism-based; settings: read-out: Drug uptake; method in brief: as §1
[15] = system: Rattus norvegicus; experiment: Inhibition of histamine-induced acid secretion in Jcl:Sprague-Dawley rat assessed as increase in pH of gastric perfusate at 1 mg/kg, iv pretreated for 3 mins after pylorus ligation followed by histamine.2HCl treatment measured after 3 hrs by glass electrode method; format: functional, organism-based
[16] = Inhibition of H+/K+-ATPase in porcine stomach gastric mucosal microsomes assessed as reduction in inorganic phosphate production using ATP as substrate preincubated for 30 mins followed by ATP addition in presence of KCl at pH 6.5 by malachite green reagent based colorimetric assay; design: species or system Sus scrofa
[17] = Inhibition of CYP450 (unknown origin); format: ADME; settings: human
[18] = system: Rattus norvegicus; experiment: Inhibition of histamine-induced acid secretion in po dosed rat assessed as increase in pH of gastric perfusate pretreated for 1 hr followed by pylorus ligation and histamine.2HCl treatment measured after 3 hrs by glass electrode method; format: functional, organism-based
[19] = system: Rattus norvegicus; experiment: Inhibition of histamine-induced acid secretion in Jcl:Sprague-Dawley rat assessed as pH of gastric perfusate at 1 mg/kg, iv pretreated for 3 mins after pylorus ligation followed by histamine.2HCl treatment measured after 3 hrs by glass electrode method (reference value: 2); format: functional
[20] = Stability of the compound under acidic condition; format: physicochemical
[21] = Dissociation constant, pKa of the compound; format: physicochemical
Method in brief: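 pH-metric titration across pH 2–12 with an Ag/AgCl pH electrode.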

[22] = system: Canis familiaris; experiment: Inhibition of histamine-induced acid secretion in dog heidenhain pouch at 1 mg/kg, po treated 1 day after and 1 to 48 hrs before histamine.2HCl treatment measured 30 mins post histamine challenge by titration method; format: functional, organism-based; settings: Canis lupus familiaris
[23] = system: Canis familiaris; experiment: Inhibition of histamine-induced acid secretion in dog heidenhain pouch at 1 mg/kg, po treated 1 day after and 1 to 48 hrs before histamine.2HCl treatment measured up to 24 hrs post dose by titration method; format: functional, organism-based; settings: Canis lupus familiaris
Method in brief: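 Heidenhain pouch dogs dosed orally at 1 mg/kg, with histamine-stimulated acid secretion followed over time, up to 24 h after dosing. Mean ± SE from three or four dogs.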

[24] = Plasma concentration in Sprague-Dawley rat at 0.2 mg/kg, iv administered as cassette dose after 4 hrs by LC-MS/MS analysis; format: ADME, organism-based; method in brief: as §1

Row | Structure (SMILES) | logD [1] | concentration at 1 h [2] [ng/mL] | concentration at 1 h [3] [ng/g] | concentration at 10 min [4] [ng/mL] | inhibition at 0.25 h, 10 µM [5] [%] | inhibition at 10 µM [6] [%] | AUC [7] [ng·h/g] | inhibition in vivo at 1 mg/kg [8] [%] | AUC [9] [ng·h/mL] | inhibition [10] | concentration at 24 h [11] [ng/g] | concentration at 10 min [12] [ng/g] | viability at 24 h, 100 µM [13] [%] | concentration at 4 h [14] [ng/g] | IC50 [16] [nM] | pH [19] | other results
1 | CNCc1cn(S(=O)(=O)c2ccc(C)nc2)c(-c2cccnc2F)c1F | 0.62 | 10.8 | 1120 | 40.1 | -1.2 | 24.8 | 18284 | 97 | 41 | inactive | 219 | 672 | 76.7 | 1180 | 180 | – | inhibition [15]: Active
2 | CNCc1cn(S(=O)(=O)c2cc(C)ccn2)c(-c2cccnc2F)c1F | 0.48 | 8.1 | 927 | 39.4 | 4.3 | 45.1 | 10378 | 92 | 35 | inactive | 28.9 | 947 | 85.5 | 682 | 73 | 6 | inhibition (INH) [17]: Not Active; inhibition [18]: Dose-dependent effect; Stability [20]: Stable; pKa [21]: 8.73; inhibition [22]: Active; inhibition [23]: Active
3 | CNCc1cn(S(=O)(=O)c2ccccn2)c(-c2cccnc2F)c1F | 0.44 | 7.9 | 809 | 36 | 7.7 | 9 | 5757 | 95 | 33 | inactive | 2.1 | 617 | 94.8 | 337 | 97 | 5 | inhibition [22]: Active
4 | CNCc1cn(S(=O)(=O)c2cccc(OC)n2)c(-c2cccnc2F)c1F | 1.03 | 14.9 | 1260 | 43.5 | 55.8 | 82.3 | 14434 | 98 | 50 | – | 47.9 | 773 | 69.8 | 971 | 150 | – | inhibition [15]: Active
5 | CNCc1cn(S(=O)(=O)c2cccnc2C)c(-c2cccnc2F)c1F | 0.48 | 8 | 577 | 25.3 | 30.1 | 14.8 | 4806 | 92 | 32 | – | – | 507 | 97.4 | 300 | 210 | – | concentration at 4 h [24]: 0.3 ng/mL
6 | CNCc1cn(S(=O)(=O)c2cncc(F)c2)c(-c2cccnc2F)c1F | 0.83 | 8.3 | 606 | 43 | 27 | 22.7 | 6599 | 99 | 38 | inactive | 38.3 | 330 | 88.9 | 425 | 200 | >5 | –
7 | CNCc1cn(S(=O)(=O)c2cccs2)c(-c2cccnc2F)c1F | 0.54 | 12.2 | 955 | 36.6 | 20.5 | 56.1 | 11717 | 98 | 42 | – | 17.4 | 412 | 77.5 | 827 | 72 | – | –
8 | CNCc1cn(S(=O)(=O)c2cc(OC)ccn2)c(-c2cccnc2F)c1F | 0.51 | 10.1 | 773 | 37.2 | 19 | 38.7 | 4964 | 95 | 38 | – | 8.8 | 617 | 84.5 | 268 | 140 | – | –
